This is one part of a sample in which hits are shown more often than they occur.
bCat KO growth: beta-catenin-lacking colon tumor cell growth suppression; 140,000 compounds, 1.5% hits; viability, % at 10 µM; HCT116 beta-catenin knockout viability, CellTiter-Glo, 60 h; hits give low values;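 active = viability at or under a set limit, the compound median less 4 SD, cut at about 6% in these data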
Lung fibro prol: blocks proliferation of human lung fibroblasts; AID 719; LL 47 human lung fibroblast viability, ATP luminescence; hits give low values; 85,000 compounds, 1.1% hits; viability, % at 10 µM;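 active = viability at or below 50% in the single dose screen; inactive = viability above 50%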;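 note: compound exposure lasted 72 h before the ATP readout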
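test system = LL 47 human lung fibroblasts | amount = 1,150 fibroblasts seeded per well | medium = 15% FBS in IMEM | times = overnight cell rest, 72 h compound treatment at 37 °C | measured by = CellTiter-Glo luminescence measuring cellular ATP | read-out = viability percentage against median untreated-cell control | benchmarks = cell-only wells, no compound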
HUVEC prolif 384: blocks proliferation of human endothelial cells. HUVEC proliferation, CellTiter-Glo luminescence, 72 h; hits give low values. viability, % at 10 µM (by protocol). 86,000 compounds, 1.1% hits;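 active = viability at or below 30%; inactive = viability above 30%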
H69AR growth 86K: growth inhibitors of human H69AR lung tumor cells; H69AR lung tumor viability, ATP luminescence, 72 h; hits give low values; viability, % at 10 µM; 85,000 compounds, 6% hits;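 active = viability at or below 40%; inactive = viability above 40%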;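 note: multidrug resistant small cell line overexpressing MRP-1 efflux transporter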
PTEN del growth: PTEN-deleted cell growth suppression. HCT116 PTEN-null viability, CellTiter-Glo, 60 h; hits give low values. viability, % at 10 µM. 140,000 compounds, 1.2% hits. AID 827;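 active = viability at or below a set limit, 4 SD under the median of all tested compounds, cut at about 3.7% in these data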;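 note: PTEN knockout HCT116 line with beta catenin targeted HCT116 as companion control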
Hits are given with their value; – = inactive; · = no result shown.

SMILES	bCat KO growth	Lung fibro prol	HUVEC prolif 384	H69AR growth 86K	PTEN del growth
O=C(Nc1ccc2c(c1)OCO2)NC1(C(F)(F)F)Oc2ccccc2O1	–	–	–	26	–
Cc1cc(=O)n2nc(N3CCC(C(=O)NCCC4=CCCCC4)CC3)sc2n1	·	–	–	–	·
Cc1cccc(S(=O)(=O)NC(Cc2c[nH]c3ccccc23)C(=O)O)c1 (configuration not stated)	–	·	·	·	–
COc1ccc(S(=O)(=O)n2nc(OC(=O)c3c(-c4ccccc4Cl)noc3C)cc2N)cc1	–	–	–	28	–
Cc1ccccc1-c1cc(C(=O)Nc2sc(C)c(C)c2C(N)=O)c2ccccc2n1	–	·	·	·	–
CCOc1ccc(Cl)cc1S(=O)(=O)n1cnc2cc(C)c(C)cc21	–	–	–	–	–
CCc1cccc(CC)c1NC(=O)/C(C#N)=C/c1ccccc1C(F)(F)F	1.5	·	·	·	1.8
CC(NC(=O)Cc1cccs1)C(c1cccs1)N1CCN(c2ccccc2F)CC1 (configuration not stated)	–	–	–	–	–
Cc1ccc(NC(=O)c2ccc(NCCN)c([N+](=O)[O-])c2)cc1Cl	3.4	·	·	·	–
CCc1ccc(NC(=O)C(C)OC(=O)c2cccc(S(=O)(=O)N3CCc4ccccc4C3)c2)cc1 (configuration not stated)	–	·	·	·	–
O=C(CSc1nc2ccc(Cl)cc2[nH]1)N1CCN(C(=O)c2ccco2)CC1	–	·	·	·	–
C=CCn1c(SCc2nc3ccccc3c(=O)[nH]2)nnc1-c1cc2cc(Cl)ccc2o1	–	–	–	17	–
CCc1cc2cc3c(cc2nc1SCC(=O)Nc1cc(C)on1)OCO3	–	–	–	30.0	–
CCN1CCN(c2cc(C)c3cc(NC(=O)c4ccc5c(c4)OCO5)ccc3n2)CC1	–	·	·	·	–
c1cnn(-c2nc(N3CCOCC3)nc(N3CCOCC3)n2)c1	–	49	–	–	–
COc1ccc(Nc2cc(C)nc3nc(C)nn23)c(OC)c1	–	–	–	–	–
N#Cc1cc2sc3nc4ccccc4n3c2cc1C#N	–	–	–	–	–
Cc1cc(C(=O)OCC(=O)NCc2ccco2)c(C)n1-c1ccc(F)cc1	–	–	–	21	–
Cc1ccc2oc(=O)c3cnn(CC(=O)N4CCN(c5ccccc5)CC4)c3c2c1	–	–	–	–	–
CCCCOc1c(Br)cc(/C=N/O)cc1OCC	–	–	21	2.0	–
Cc1cc(=O)n2[nH]c(C)c(-c3ccc(Cl)cc3)c2n1	–	–	–	36	–
O=C(CSc1nnc(CNC(=O)c2cccs2)o1)NCCc1ccccc1	–	–	–	–	–
O=C(CCCc1ccccc1)N1CCc2ccccc21	–	–	–	–	–
O=c1c2ccccc2nc(COc2ccccc2)n1/N=C/c1cn[nH]c1-c1ccccc1	–	·	·	·	–
Cn1c(CNc2cccc(Cl)c2)nnc1SCC(=O)OC1CCCCC1	–	–	18.8	–	–
SMILES	bCat KO growth	Lung fibro prol	HUVEC prolif 384	H69AR growth 86K	PTEN del growth
O=c1cc(CN2CCN(c3ccccc3F)CC2)c2cc(O)c(-c3ccccc3)cc2o1	–	·	·	·	–
CC12CCC(C/C1=N\N=C1\NC(=O)/C(=C\c3ccc(Cl)cc3)S1)C2(C)C (configuration not stated)	–	·	·	·	–
CCN(CC)S(=O)(=O)c1cc(NC(=O)CCCOc2ccc(C(C)=O)cc2)ccc1C	–	·	·	·	–
CC(C)C(=O)NC(=S)Nc1ccc(S(=O)(=O)N(C)Cc2ccccc2)cc1	–	·	·	·	–
CC(c1ccccc1)N(NC(=O)C(O)(c1ccccc1)c1ccccc1)C(=O)c1ccccc1 (configuration not stated)	–	·	·	·	1.7
Cc1cc(C)cc(OCC(=O)OC/C(O)=C(\C#N)c2nc3ccccc3[nH]2)c1	3.9	·	·	·	–
COc1ccc(OC)c(NC(=O)C(=O)NCCC2=CCCCC2)c1	–	·	·	·	–
c1ccc(CN2CCC(Nc3nc(-c4ccccc4)nc4ccccc34)CC2)cc1	1.6	5.4	4.0	2.1	1.6
CCN(NC(=O)C(O)(c1ccccc1)c1ccccc1)C(=O)c1ccccc1	–	·	·	·	–
Cn1c(=O)c2cc(S(=O)(=O)N3CCN(c4cccc(C(F)(F)F)c4)CC3)ccc2n(C)c1=O	–	–	–	25.4	–
COc1cccc(-c2nc(NCCN3CCOCC3)c3ccccc3n2)c1O	–	–	–	8.3	–
O=C1c2ccccc2OC2(C=Cc3ccccc3O2)N1Cc1ccccc1 (configuration not stated)	–	–	–	12	–
CCC(=O)N1N=C(c2c(-c3ccccc3)c3cc(Cl)ccc3[nH]c2=O)CC1c1ccco1 (configuration not stated)	–	·	·	·	–
O=C(CCCCn1c(=O)c2ccccc2n(Cc2ccc(Cl)cc2)c1=O)NCc1ccco1	–	–	–	16	–

From PubChem
